Screening data deposited in PubChem by NMMLSC.
ABCG2 inh: inhibitors of human ABCG2 transporter, ABCB1 counter-screen | hit rate 0.1% among 190,000 | inhibition, % at 6.6 µM | IgMXP3 cells, JC-1 efflux, flow cytometry | Q9UNQ0;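 active = inhibition above 80%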;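 also: 0% = DMSO and 100% = nicardipine control wells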
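Test system: IgMXP3 (ABCG2) plus far-red-tagged CCRF-Adr (ABCB1) cells. Reagent: JC-1 dye as substrate. Timing: 10 min exposure at 25 °C with rotation, no wash. Measured by: flow cytometric JC-1 green MFI at 530 nm. Read-out: percent efflux inhibition, scaled nicardipine 100% to DMSO 0%. Control set: nicardipine and DMSO wells.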
RGS8-Gao reg: modulates binding of RGS8 to human Galphao; multiplexed bead flow cytometry; actives lie on both sides; hit rate 0.34% among 220,000; response (percent of control binding), % at 10 µM; P09471; AID 1423; in the data active = response below about 60% or above about 140%; inactive = in between;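 also: Galphao activated as the GDP aluminium fluoride complex binding bead-coupled RGS8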
RGS4-Gao reg: modulates binding of RGS4 to human Galphao | hit rate 0.33% among 220,000 | Multiplexed bead flow cytometry; actives lie on both sides | binding response (% of control), % at 10 µM; in the data active = binding response below about 49% or above about 150%; inactive = in between;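 also: fluorescent Galphao activated with aluminum fluoride binding bead-coupled RGS4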
RGS7-Gao reg: modulates binding of RGS7 to human Galphao | AID 1439 | binding response (% of control), % at 10 µM | Multiplexed bead flow cytometry; actives lie on both sides | hit rate 0.35% among 220,000; in the data active = binding response below about 49% or above about 150%; inconclusive = no clear call, values can overlap the other calls; inactive = in between;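 also: fluorescent Galphao held in activated GDP-AlF4 state binding bead-coupled RGS7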
ABCB1 inh: blocks JC-1 efflux by human ABCB1 transporter; P08183; CCRF-Adr cells, flow cytometry; inhibition, % at 6.6 µM; hit rate 0.067% among 190,000; in the data active = inhibition above about 40%;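 also: 0% = vehicle and 100% = reference inhibitor; higher value means more JC-1 retained so stronger ABCB1 efflux block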
RGS16-Gao: regulators of human RGS16-Galphao interaction; O15492+P09471; bead-based flow cytometry RGS16-Galphao binding, fluorescence; actives lie on both sides; binding response (% of control), % at 10 µM; hit rate 0.38% among 220,000;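 also: Galphao activated by GDP with aluminum fluoride before binding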
RGS-Gao: regulators of human RGS4-Galphao interaction | shares compounds with RGS16-Gao | multiplexed bead flow cytometry, RGS–Galpha-o binding | RGS4–Galpha-o binding response, % at 10 µM | hit rate 99% among 1,600 | AID 1504;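 also: fluorescently labeled Galpha-o bound to GDP with aluminium fluoride binding biotinylated RGS beads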
Biotin-avidin: biotin-avidin bead binding disruption counter-screen; 1,700 tested, under 10 active; inhibition, % at 10 µM; shares compounds with RGS16-Gao; streptavidin beads, fluorescein-biotin binding, flow cytometry;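 active = inhibition above 50%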;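 also: median green fluorescence of gated singlet beads compared with DMSO control wells; 0% = DMSO wells and 100% = complete loss of bead fluorescence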
RGS8-Gao confirm: confirmation of regulators of human RGS8-Galphao interaction; hit rate 3% among 1,700; AID 1836; bead-based flow cytometry RGS8-Galphao binding, fluorescence; actives lie on both sides; binding response (% of control), % at 10 µM; shares compounds with RGS16-Gao; in the data active = binding response below about 72% or above about 130%; inactive = in between;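 also: Galphao activated as GDP AlF4 complex before binding bead RGS8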
RGS7-Gao confirm: confirmation of regulators of human RGS7-Galphao interaction; shares compounds with RGS16-Gao; bead-based flow cytometry RGS7-Galphao binding; actives lie on both sides; response (percent of control binding), % at 10 µM; hit rate 7.8% among 1,700; AID 1837; in the data active = response below about 75% or above about 130%; inactive = in between;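 also: fluorescent Galphao activated with GDP and aluminum fluoride binding bead-coupled RGS7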
RGS16-Gao conf: RGS16-Galphao interaction regulation, single point confirmation. hit rate 4% among 1,700. AID 1838. response (% of control binding), % at 10 µM. bead-based flow cytometry, RGS16-Galphao binding; actives lie on both sides. shares compounds with RGS16-Gao; in the data active = response below about 74% or above about 130%; inactive = in between;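 also: Galphao activated as the GDP aluminium fluoride complex binding bead-coupled RGS16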
RGS4-Gao confirm: RGS4-Galphao interaction regulation, single point confirmation | shares compounds with RGS16-Gao | RGS4-Galphao binding, multiplexed bead flow cytometry; actives lie on both sides | binding response (% of control), % at 10 µM | hit rate 4% among 1,700 | AID 1840; in the data active = binding response below about 74% or above about 130%; inactive = in between
RGS19-Gao conf: confirmation of regulators of human RGS19-Galphao interaction; shares compounds with RGS16-Gao; bead-based flow cytometry RGS19-Galphao binding; actives lie on both sides; response (percent of control binding), % at 10 µM; hit rate 5% among 1,700; AID 1841; in the data active = response below about 50% or above about 160%; inactive = in between;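 also: 100% = no compound control and 0% = blank background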
* hit, by the source's call; [ ] = another dose, or the depositor's remark. In the library only some 0.83% were active in any assay of this set; here they are far more common. Unless noted, no rule for the calls is given here.

What do the screens show for `O=C(CN1C(=O)CC(c2ccccc2)=Nc2ccccc21)NCc1ccco1`?
ABCG2 inh: 4.6; RGS8-Gao reg: 4.7*; RGS4-Gao reg: 3.2*; RGS7-Gao reg: 1.6*; ABCB1 inh: 0.5; RGS16-Gao: -0.5*; Biotin-avidin: -1.5; RGS8-Gao confirm: 101.8; RGS7-Gao confirm: 102.4; RGS16-Gao conf: 102.4; RGS4-Gao confirm: 101.8; RGS19-Gao conf: 94.0

How did CC(C)CC(NC(=O)c1ccccc1)C(=O)OCC(=O)Nc1ccc(Br)cn1 (stereo not given) do in these assays?
ABCG2 inh: 22.7; RGS8-Gao reg: 91.6; RGS4-Gao reg: 137.2; RGS7-Gao reg: 237.9*[activator]; ABCB1 inh: 1.0; RGS16-Gao: 120.0; RGS-Gao: 137.2*; Biotin-avidin: -1.1; RGS8-Gao confirm: 96.4; RGS7-Gao confirm: 93.6; RGS16-Gao conf: 93.3; RGS4-Gao confirm: 93.9; RGS19-Gao conf: 101.2

What do the screens show for `CCn1c(SCC(=O)Nc2nc3ccc(C)cc3s2)nc2c(c1=O)SC(C)C2` (stereo not given)?
ABCG2 inh: 0.6; RGS8-Gao reg: 101.3; RGS4-Gao reg: 111.9; RGS7-Gao reg: 157.6*[activator]; ABCB1 inh: 0.4; RGS16-Gao: 109.4; RGS-Gao: 111.9*

What do the screens show for `Cc1ccc(-n2c(C)n[nH]c2=S)cc1`?
ABCG2 inh: -1.8; RGS8-Gao reg: 118.2; RGS4-Gao reg: 114.5; RGS7-Gao reg: 118.8; ABCB1 inh: -0.5; RGS16-Gao: 183.3*[activator]; RGS-Gao: 114.5*; Biotin-avidin: 0.6; RGS8-Gao confirm: 110.9; RGS7-Gao confirm: 130.0*[activator]; RGS16-Gao conf: 108.0; RGS4-Gao confirm: 111.2; RGS19-Gao conf: 114.0

Results for N#Cc1cc(-c2ccccc2)cnc1Sc1ccc(Cl)cc1 ?
ABCG2 inh: 9.2; RGS8-Gao reg: 99.2; RGS4-Gao reg: 99.9; RGS7-Gao reg: 100.8; ABCB1 inh: 1.7; RGS16-Gao: 103.5

How did CCC(C)c1ccc(NC(=S)NCCn2cc(Cl)cn2)cc1 (stereo not given) do in these assays?
ABCG2 inh: 4.8; RGS8-Gao reg: 93.7; RGS4-Gao reg: 91.8; RGS7-Gao reg: 92.6; ABCB1 inh: 0.8; RGS16-Gao: 93.6

How did CCOc1ccc(OCC)c(NC(=O)CN2CCN(c3cccc(C)c3)C(C)C2)c1 (stereo not given) do in these assays?
ABCG2 inh: 8.8; RGS8-Gao reg: 99.0; RGS4-Gao reg: 99.3; RGS7-Gao reg: 98.9; ABCB1 inh: 2.1; RGS16-Gao: 102.2

What do the screens show for `CN1CCc2nc(NC(=O)COc3ccc(C#N)cc3)sc2C1`?
ABCG2 inh: 6.3; RGS8-Gao reg: 96.7; RGS4-Gao reg: 101.0; RGS7-Gao reg: 99.0; ABCB1 inh: 2.3; RGS16-Gao: 102.2

How did Cc1ccc(-c2nnc(Nc3ccc4c(c3)nc(C)n4C)c3ccccc23)cc1 do in these assays?
ABCG2 inh: -0.5; RGS8-Gao reg: 99.9; RGS4-Gao reg: 97.6; RGS7-Gao reg: 97.2; ABCB1 inh: -0.1; RGS16-Gao: 99.8

How did OC1(c2ccc(OC(F)F)cc2)CSC(=Nc2cccnc2)N1Cc1ccco1 (stereo not given) do in these assays?
ABCG2 inh: 6.0; RGS8-Gao reg: 93.3; RGS4-Gao reg: 101.6; RGS7-Gao reg: 100.3; ABCB1 inh: 1.5; RGS16-Gao: 70.8

How did O=C(NCCCN1CCCC1)c1cccc(N2CCCC2=O)c1 do in these assays?
ABCG2 inh: 10.3; RGS8-Gao reg: 10.2*; RGS4-Gao reg: 17.8*; RGS7-Gao reg: 7.6*; ABCB1 inh: 0.0; RGS16-Gao: 0.8; Biotin-avidin: -1.3; RGS8-Gao confirm: 100.3; RGS7-Gao confirm: 105.0; RGS16-Gao conf: 100.4; RGS4-Gao confirm: 106.6; RGS19-Gao conf: 97.8

Results for Cc1cc(C)nc(SCCC(=O)N(C)C)n1 ?
ABCG2 inh: -0.2; RGS8-Gao reg: 98.0; RGS4-Gao reg: 97.7; RGS7-Gao reg: 102.8; ABCB1 inh: -0.2; RGS16-Gao: 91.2

How did CCc1ccccc1NC(=O)CN(C)C(=O)Cn1cc(C(F)(F)F)cc(Cl)c1=O do in these assays?
ABCG2 inh: -0.9; RGS8-Gao reg: 105.6; RGS4-Gao reg: 102.5; RGS7-Gao reg: 104.1; ABCB1 inh: 0.0; RGS16-Gao: 104.1

What do the screens show for `CCC(CO)NCCNC(CC)CO` (stereo not given)?
ABCG2 inh: -1.4; RGS8-Gao reg: 86.5; RGS4-Gao reg: 27.0*; RGS7-Gao reg: 61.1; ABCB1 inh: -0.2; RGS16-Gao: -120.3; Biotin-avidin: 0.8; RGS8-Gao confirm: 99.2; RGS7-Gao confirm: 89.4; RGS16-Gao conf: 97.7; RGS4-Gao confirm: 94.6; RGS19-Gao conf: 79.2

How did Cc1ccnc(N2CCC(C(=O)NNC(=O)c3ccccc3C)CC2)n1 do in these assays?
ABCG2 inh: 3.7; RGS8-Gao reg: 96.6; RGS4-Gao reg: 94.8; RGS7-Gao reg: 92.2; ABCB1 inh: 1.4; RGS16-Gao: 106.6

How did COc1cc2c3c(c1OC)C1(C=CC(=O)C=C1)CC3N(C(=O)c1ccccc1)CC2 (stereo not given) do in these assays?
ABCG2 inh: 0.6; RGS8-Gao reg: 96.6; RGS4-Gao reg: 104.6; RGS7-Gao reg: 155.7*[activator]; ABCB1 inh: 0.3; RGS16-Gao: 103.0; RGS-Gao: 104.6*

What do the screens show for `COCCN1Cc2cccc(C(=O)NCc3ccccn3)c2C1=O`?
ABCG2 inh: 1.3; RGS8-Gao reg: 108.9; RGS4-Gao reg: 106.0; RGS7-Gao reg: 110.8; ABCB1 inh: 0.2; RGS16-Gao: 120.2
